Screening data deposited in PubChem by several laboratories.
Sampled rows, rich in hits. Any-hit rate of the full collection: about 3.1%.
MEKK2 WT-MEK5: raises or lowers MEK5 binding to wildtype human MEKK2 PB1 domain; Q9Y2U5; binding response (% of control), % at 10 µM; 1.1% of 290,000 active; bead flow cytometry, Alexa488-MEK5 binding to MEKK2 WT; actives lie on both sides; in the data active = binding response below about 67% or above about 130%; inconclusive = no clear call, values can overlap the other calls; inactive = in between
Apaf1 inhib: blocks human Apaf-1 apoptosome activity; O14727; reconstituted apoptosome caspase-3 activity, DEVD-Rh110 fluorescence; inhibition, % at 20 µM; 0.71% of 330,000 active; AID 489030; active = inhibition of at least 40% at 20 µM
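Material: reconstituted apoptosome with Apaf-1, cytochrome c, caspase-9, procaspase-3, dATP. Technique: Rh110 fluorescence intensity. Buffer or medium: pH 7.5 Hepes buffer with CHAPS, BSA, DTT. Times: 30 min plus 50 min, RT.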
PREPL inhibitor: inhibits the human prolyl oligopeptidase-like enzyme; Q4J6C6; recombinant PREPL, fluorescence polarization activity-based probe; inhibition, % at 5.96 µM; 0.68% of 320,000 active; AID 2751
MEKK3 PB1 HTS: MEKK3-MEK5 PB1 interaction, increase or decrease; Q99759; bead-based flow cytometry, Alexa488-MEK5 binding to MEKK3; actives lie on both sides; 0 = blocked by unlabeled MEK5, 100 = vehicle; binding response (% of control), % at 10 µM; 1.4% of 290,000 active;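 active = binding response more than 3 SD above or below the average of its plate-row segment, actives on both sides; inconclusive = wells at one plate position flagged as instrument error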;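 also: Alexa488 bead fluorescence after subtracting the streptavidin-only scavenger bead signal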
Target sequence (Q99759 whole entry, looked up): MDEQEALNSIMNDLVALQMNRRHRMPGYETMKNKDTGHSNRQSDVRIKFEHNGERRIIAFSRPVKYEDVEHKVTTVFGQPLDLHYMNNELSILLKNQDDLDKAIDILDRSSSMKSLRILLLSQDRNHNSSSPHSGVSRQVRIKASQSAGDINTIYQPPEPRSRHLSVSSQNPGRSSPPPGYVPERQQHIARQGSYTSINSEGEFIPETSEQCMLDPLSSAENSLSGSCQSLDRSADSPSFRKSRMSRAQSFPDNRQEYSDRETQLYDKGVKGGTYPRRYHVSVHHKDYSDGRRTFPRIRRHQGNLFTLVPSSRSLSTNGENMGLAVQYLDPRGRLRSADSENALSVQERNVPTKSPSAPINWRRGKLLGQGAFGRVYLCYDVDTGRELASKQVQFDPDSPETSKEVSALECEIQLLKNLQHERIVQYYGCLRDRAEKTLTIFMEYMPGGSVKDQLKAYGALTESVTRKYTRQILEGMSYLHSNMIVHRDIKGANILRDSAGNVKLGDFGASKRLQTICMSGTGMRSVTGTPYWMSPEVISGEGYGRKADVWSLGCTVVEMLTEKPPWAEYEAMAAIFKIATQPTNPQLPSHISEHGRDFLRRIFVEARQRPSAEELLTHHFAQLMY
UBC13 polyUb: inhibitors of human UBC13 polyubiquitin chain formation; TR-FRET; inhibition, % at 20 µM; 0.47% of 330,000 active; in the data active = inhibition above about 45%, passing the limit was not always enough; inconclusive = no clear call, values can overlap the other calls
MEKK2mut PB1 HTS: signal of MEK5 binding to mutant human MEKK2 PB1 domain. bead flow cytometry, Alexa488-MEK5 binding to MEKK2 mutant. percent response, % at 10 µM. 0.35% of 290,000 active; in the data active = percent response above about 24%, passing the limit was not always enough
PREPL inh cf: confirmation of human PREPL enzyme inhibitors | recombinant PREPL, fluorescence polarization activity probe | shares compounds with PREPL inhibitor | 67% of 2,000 active | inhibition, % at 5.96 µM
Of the large screens only hits and unclear results are named; the others gave an inactive call (follow-up assays come after a bar, where shown). Rule as the data show it, unless noted: active = inhibition above about 43%; inactive = the rest.

COCCCNC(=O)c1c(NC(=O)c2cccs2)sc2c1CCCC2	PREPL inhibitor 44 | PREPL inh cf inactive
N#Cc1nc(COc2ccccc2)oc1NCCN1CCOCC1	none
CCN1CCN(c2ccc(NC(=O)COc3ccc(Cl)cc3C)cc2)CC1	PREPL inhibitor 43 (no result: MEKK2 WT-MEK5, MEKK3 PB1 HTS, MEKK2mut PB1 HTS) | PREPL inh cf 53
COc1ccc(NS(=O)(=O)c2cc(NC(=O)c3cc(F)c(F)c(F)c3F)ccc2N2CCCC2)cc1	PREPL inhibitor 46 | PREPL inh cf inactive
COc1ccc(CN2CCN(c3cc(C)nc4c5c(C)cc(C)nc5nn34)CC2)cc1F	PREPL inhibitor 46 | PREPL inh cf inactive
CC(C)OCCCNC(=O)COc1ccc2oc3c(c2c1)CCCC3	none
C=C1c2cccc(O)c2C(O)=C2C(=O)[C@]3(O)C(O)=C(C(N)=O)C(=O)[C@@H](N(C)C)[C@@H]3[C@@H](O)[C@H]12	PREPL inhibitor 80 | PREPL inh cf inactive
CC(C)(C)c1ccc(S(=O)(=O)N2CCN(CC(=O)NC(=O)NC3CCCCC3)CC2)cc1	none (no result: MEKK2 WT-MEK5, MEKK3 PB1 HTS, MEKK2mut PB1 HTS)
COc1ccc(NC(=O)CSc2nnc3ccc(-c4cccnc4)nn23)cc1OC	none (no result: MEKK2 WT-MEK5, MEKK3 PB1 HTS, MEKK2mut PB1 HTS)
COc1ccc(C)cc1Nc1n[n+](-c2ccccc2)c(-c2c(OC)ccc3ccccc23)s1	PREPL inhibitor 51 (no result: MEKK2 WT-MEK5, MEKK3 PB1 HTS, MEKK2mut PB1 HTS) | PREPL inh cf inactive
Cc1cccc(NCC(=O)N/N=C\c2cccc(Oc3ccccc3)c2)c1	none
CCOc1cc(/C=N/N=C2/NC(=O)C(CC(=O)O)S2)ccc1OCc1ccc(Cl)cc1Cl (centres undefined)	PREPL inhibitor 49 | PREPL inh cf 64
c1ccc2c(c1)CCN(c1nc3cc4c(cc3s1)OCCO4)C2	PREPL inhibitor 48 | PREPL inh cf inactive
COC(=O)CCC(=O)OC1(C)C(=O)C2=CN(CCc3c[nH]c4ccccc34)C(c3ccc(OC)cc3)=CC2=C(Br)C1=O (centres undefined)	none
COc1ccccc1NC(=O)Nc1nc(CC(=O)Nc2ccc(N(C)C)cc2)cs1	PREPL inhibitor 47 (no result: MEKK2 WT-MEK5, MEKK3 PB1 HTS, MEKK2mut PB1 HTS) | PREPL inh cf 43
NC1=NC[C@H](Cc2ccccc2)N1CC1CCCCC1	none
CN(C)CCCN(C(=O)c1nc2ccccc2s1)c1nc2ccc(F)cc2s1	none (no result: MEKK2 WT-MEK5, MEKK3 PB1 HTS, MEKK2mut PB1 HTS)
COc1ccc(C2=Nn3c(nnc3-c3ccccc3F)SC2)cc1OCC1CC1	PREPL inhibitor 56 (no result: MEKK2 WT-MEK5, MEKK3 PB1 HTS, MEKK2mut PB1 HTS) | PREPL inh cf inactive
C=CC[n+]1c(-c2ccc(Cl)cc2Cl)csc1Nc1ccc(NC(C)=O)cc1	PREPL inhibitor 59 | PREPL inh cf 63
Cc1cccc(OCC(=O)Nc2ccc(N3CCN(C(=O)c4ccccc4)CC3)cc2)c1	PREPL inhibitor 55 | PREPL inh cf 58
COC(=O)c1c(Cl)c2n3ccccc3c(C)c(-c3ccccc3)c-2c1C(=O)OC	PREPL inhibitor 49 | PREPL inh cf inactive
CCN1C(=O)[C@@H]2[C@@H](c3ccc(SC4CCCCC4)c(OC)c3)N3CCC[C@@]3(C(=O)OC)[C@@H]2C1=O	none (no result: MEKK2 WT-MEK5, MEKK3 PB1 HTS, MEKK2mut PB1 HTS)
CC(OC(=O)c1c2c(nc3ccccc13)/C(=C\c1ccc3c(c1)OCO3)CCC2)C(=O)Nc1ccc(S(N)(=O)=O)cc1 (centres undefined)	none (no result: Apaf1 inhib, PREPL inhibitor, UBC13 polyUb)
CCCCNC(=O)CN1C(=O)NC2(CCOc3ccccc32)C1=O (centres undefined)	none
COc1cccc(CNCc2ccc(OC)cc2OC)c1	none
O=C(COc1ccccc1[N+](=O)[O-])Nc1ccc(N2CCN(C(=O)c3cccs3)CC2)cc1	PREPL inhibitor 44 | PREPL inh cf 64
O=C(CSCc1ccccc1Cl)Nc1c[nH]c(=O)[nH]c1=O	none
CCOC(=O)c1c(-c2ccc(-c3ccccc3)cc2)csc1NC(=O)C1C2CCC(O2)C1C(=O)O (centres undefined)	PREPL inhibitor 51 | PREPL inh cf 55
NS(=O)(=O)c1ccc(CNC(=O)c2ccncc2)cc1	none
Cc1cc(Cl)cc(C)c1OCC(=O)NC1CCCCCC1	none (no result: MEKK2 WT-MEK5, MEKK3 PB1 HTS, MEKK2mut PB1 HTS)
N#C/C(=C\Nc1ccccc1O)c1nc2ccccc2o1	PREPL inhibitor 48 (no result: Apaf1 inhib, UBC13 polyUb) | PREPL inh cf inactive
CC1=NCC(C)c2c1[nH]c1ccccc21 (centres undefined)	PREPL inhibitor 45 | PREPL inh cf inactive
CCN1CCN(c2ccc(NC(=O)COc3ccccc3Cl)cc2)CC1	PREPL inhibitor 47 | PREPL inh cf inactive
O=C(COc1ccc(Cl)cc1)NCCCNC(=O)c1ccncc1	none
CN1Cc2c(N3CCOCC3)nc3sc(C(=O)c4ccccc4)c(N)c3c2CC1(C)C	PREPL inhibitor 61 | PREPL inh cf 64
COc1ccccc1NC(=O)CSc1ccc(-c2ccc(-n3ccnc3)cc2)nn1	none (no result: MEKK2 WT-MEK5, MEKK3 PB1 HTS, MEKK2mut PB1 HTS)
CC1COc2c(N3CCN(C)CC3)c(F)cc3c(=O)c(C(=O)O)cn1c23 (centres undefined)	none
CCCCN1C(=N)N([C@@H](C)CN2CCC[C@H]2CN2C(N)=NC[C@H]2CC(C)C)C[C@H]1[C@H](C)CC	PREPL inhibitor 47 (no result: MEKK2 WT-MEK5, MEKK3 PB1 HTS, MEKK2mut PB1 HTS) | PREPL inh cf inactive
CC(=O)N1CCN(c2ccc(NC(=O)COc3ccc(Cl)cc3Cl)cc2)CC1	PREPL inhibitor 53 | PREPL inh cf 54
COc1ccc(OC)c(Nc2nc(NCCCN(C)C)nc(N)c2[N+](=O)[O-])c1	PREPL inhibitor 47, UBC13 polyUb inconclusive | PREPL inh cf inactive
CCN(CC)CCCNC(=O)c1cc2c(=O)n(CC)c3ccccc3c2s1	none
O=C(COc1ccccc1Cl)Nc1ccc(N2CCN(C(=O)c3ccccc3)CC2)cc1	PREPL inhibitor 64 | PREPL inh cf 62
CCN(CC(=O)Nc1cc(Cl)ccc1C)C(=O)C1COc2ccccc2O1 (centres undefined)	none (no result: MEKK2 WT-MEK5, MEKK3 PB1 HTS, MEKK2mut PB1 HTS)
COc1cccc(-c2ncc3ccccc3c2COC(=O)CCCC(=O)O)c1	none (no result: MEKK2 WT-MEK5, MEKK3 PB1 HTS, MEKK2mut PB1 HTS)
CC(=O)Nc1ccc(NC(=O)c2c(-c3ccccc3Cl)noc2C)c(C)c1	none
C=C(C)COc1ccc2c(C)c(CC(=O)N3C[C@H]4C[C@@H](C3)c3cccc(=O)n3C4)c(=O)oc2c1C	none
OCc1nc2ccccc2n1CC(O)Cn1ccc2ccccc21 (centres undefined)	none
CCN(CC)c1ccc(N)cc1	PREPL inhibitor 64 (no result: MEKK2 WT-MEK5, MEKK3 PB1 HTS, MEKK2mut PB1 HTS) | PREPL inh cf inactive
O=C(CN1CCC(NC(=O)Nc2ccccc2-c2ccccc2)CC1)NCc1ccco1	none
O=C(Cn1cnc2ccccc2c1=O)Nc1nnc(C2CC2)s1	none
CN1CCN(C(c2cccc(C(F)(F)F)c2)c2nnnn2C(C)(C)C)CC1 (centres undefined)	PREPL inhibitor 43 | PREPL inh cf inactive
C#CCOCCOCCOCCNc1nc(N2CCN(C(=O)[C@H](CCC(=O)O)n3cc(C(N)Cc4ccc(O)cc4)nn3)CC2)nc(N2CCN(C(=O)[C@H](CCC(=O)O)n3cc(C(N)CC(C)C)nn3)CC2)n1 (some centres undefined)	none
Cc1cccc2sc(N(CCN(C)C)C(=O)c3cc(Cl)sc3Cl)nc12	none
CCC(Oc1ccccc1)C(=O)OCC(=O)Nc1sccc1C(N)=O (centres undefined)	none (no result: MEKK2 WT-MEK5, MEKK3 PB1 HTS, MEKK2mut PB1 HTS)
